The source of these data is ChEMBL document CHEMBL4376862, “Synthesis and evaluation of novel chlorophyll a derivatives as potent photosensitizers for photodynamic therapy” (Eur J Med Chem, 2020).

A short description of series [1]: Drug uptake in human A549 cells incubated upto 24 hrs by fluorescence spectrophotometer analysis. The class given is ADME, cell-based. The conditions noted are these: a549, 24 h. Summed up:
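A549 cells (F-12K, 10% FBS, 37 °C, 5% CO2) grown in 24 wells and exposed to photosensitizer for 0.5, 1, 2, 4, 8, 12 or 24 h; cells harvested by digestion, fluorescence read on a spectrophotometer.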

Series [2] in a line: Induction of ROS generation in DMF solution assessed as ROS quantum yield at 2 uM followed by irradiation measured every 10 secs by spectrophotometric analysis. Format: functional.
The nature of series [3]: Therapeutic index, ratio of TC50 for human A549 cells under dark to IC50 for human A549 cells irradiated with 1 J/cm2 of 650 nanometer laser light. Particulars: read-out: TI; call rule not given here. The class given is toxicity, cell-based. A digest of the protocol: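 A549 cells (F-12K, 10% FBS, 37 °C, 5% CO2) seeded 24 h, then exposed to 0–10 photosensitizer for 24 h. Dark arm: MTT 48 h later. Light arm: 650 nm laser, 1 J/cm2 (25 mW/cm2, 40 s), then MTT. A570 viability relative to control, triplicate. Ratio = dark TC50 / irradiated IC50.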

The nature of series [4]: Absorption property of compound in DMSO assessed as strong absorption wavelength at 1 x 10^-3 M by UV-spectra analysis. Format: physicochemical. Particulars: 1000 µM. Summed up:
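Stocks 1 mM in DMSO; spectra run over […] range (units as printed), 300–800 nm in 1 nm steps, room temperature, quartz cuvettes, UV-vis spectrophotometer.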

The nature of series [5]: Emission property of a compound in DMSO assessed as red shift at 5 uM on excitation with light at 410 to 415 nm by 3D fluorescence spectra analysis. The class given is physicochemical. A digest of the protocol: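 Stock 1 mM in DMSO, measured at […] (so in the source); excitation scanned 350–640 nm, emission 600–750 nm, 1 nm steps, room temperature, quartz cuvettes; 3D fluorescence matrix spectra recorded.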

Series [6] relates to A549. Nature of the series: Phototoxicity against human A549 cells assessed as reduction in cell proliferation irradiated with 1 J/cm2 of 650 nanometer laser light preincubated for 24 hrs measured after 48 hrs by MTT assay. Particulars: A549, light or radiation study. Format: functional, cell-based. A digest of the protocol:
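A549 cells seeded 5×10^4 cells/100 µL per well, given […] for 24 h, then 650 nm semiconductor laser at 1 J/cm2 (25 mW/cm2, 40 s); MTT 4 h, absorbance 570 nm; viability vs control; triplicate, mean ± SD.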

A short description of series [7]: Dark toxicity in human A549 cells assessed as reduction in cell viability incubated under dark for 24 hrs measured after 48 hrs by MTT assay. The class given is cell-based. Particulars: read-out: TC50. A digest of the protocol: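 A549 cells seeded at 5×10^4 cells/100 µL per well for 24 h, treated in the dark with […] (so in the source) for 24 h; MTT added 4 h, absorbance 570 nm, 48 h later; viability as OD treated/OD control; triplicate, mean ± SD.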

The nature of series [8]: Induction of ROS generation in DMF solution assessed as slope of the photodegradation rate of DPBF at 2 uM followed by irradiation measured every 10 secs by spectrophotometric analysis. Format: functional.
The test system of series [9] is A549. Nature of the series: Photodynamic antitumor activity against human A549 cells xenografted in BALB/c nude mouse assessed as decrease in tumor weight at 0.3 mg/kg, iv followed by laser light irradiation at 120 J/cm2 measured after 14 days. The class given is functional. A digest of the protocol: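 Male BALB/c nude mice (5–6 weeks, 14–16 g) given 2×10^6 A549 cells s.c. in 0.2 mL PBS; at 6–7 mm tumors randomized into ten groups; drug via tail vein, 650 nm diode laser 120 J/cm2 at 180 mW/cm2 24 h later; caliper volume a×b²/2, followed 14 days.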

Series [10] is described as follows: Octanol/water partition coefficient, logP of compound by shake flask method. The class given is physicochemical. A digest of the protocol: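 Shake-flask method: equilibrium concentrations in octanol and water measured by UV-vis absorbance; log P taken as log of octanol/water concentration ratio (mg/L).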
Series [11] concerns Cavia porcellus. Nature of the series: Phototoxicity in guinea pig assessed as change in right ear weight 4.5 mg/kg, iv followed by 10 mW/cm2 light irradiation for 10 mins measured after 1 day of light irradiation (reference value: 40.4 +/- 2.4 mg). The class given is organism-based. Particulars: in vivo.
In series [12] the test system is Mus musculus. The experiment in a line: Phototoxicity in ICR mouse assessed as ear weight at 0.45 mg/kg, iv followed by 10 mW/cm2 light irradiation for 10 mins at 7 days after drug challenge measured after 1 day of light irradiation (13.2 +/- 1.6 mg). The class given is organism-based. Particulars: in vivo.
In series [13] the test system is Mus musculus. Nature of the series: Phototoxicity in ICR mouse assessed as ear weight at 0.45 mg/kg, iv followed by 10 mW/cm2 light irradiation for 10 mins at 1 day after drug challenge measured after 1 day of light irradiation (reference value: 12.6 +/- 1.2 mg). The class given is organism-based. The conditions noted are these: in vivo.
The test system of series [14] is Cavia porcellus. The experiment in a line: Phototoxicity in guinea pig assessed as change in back skin weight 4.5 mg/kg, iv followed by 10 mW/cm2 light irradiation for 10 mins measured after 1day of light irradiation (reference value: 72.4 +/- 3.1 mg). The class given is organism-based. Particulars: in vivo, 24 h.
Series [15] has as its system Mus musculus. Nature of the series: Phototoxicity in ICR mouse assessed as ear weight at 0.45 mg/kg, iv followed by 10 mW/cm2 light irradiation for 10 mins at 5 days after drug challenge measured after 1 day of light irradiation (reference value: 12.9 +/- 1.4 mg). The class given is organism-based. Particulars: in vivo.
Series [16] has as its system Mus musculus. The experiment in a line: Phototoxicity in ICR mouse assessed as ear weight at 0.45 mg/kg, iv followed by 10 mW/cm2 light irradiation for 10 mins at 3 days after drug challenge measured after 1 day of light irradiation (reference value: 12.8 +/- 1.5 mg). The conditions noted are these: in vivo. The class given is organism-based.
Series [17] has as its system Cavia porcellus. Nature of the series: Phototoxicity in guinea pig assessed as change in left ear weight 4.5 mg/kg, iv followed by 10 mW/cm2 light irradiation for 10 mins measured after 1 day of light irradiation (reference value: 39.2 +/- 1.8 mg). Format: organism-based. Particulars: in vivo.
Series [18] deals with Mus musculus. The experiment in a line: Phototoxicity in ICR mouse assessed as change in auricles 0.45 mg/kg, iv in presence of 10 mW/cm2 light irradiation for 10 mins upto 7 days measured after 1day of light irradiation by H and E staining based microscopic analysis. The class given is organism-based. The conditions noted are these: in vivo.
Series [19] relates to Mus musculus. The experiment in a line: Phototoxicity in ICR mouse assessed as change in exposed neck skin 0.45 mg/kg, iv in presence of 10 mW/cm2 light irradiation for 10 mins upto 7 days measured after 1day of light irradiation by H and E staining based microscopic analysis. Format: organism-based. The conditions noted are these: in vivo.

As for `CCC1=C(C)c2cc3[nH]c(cc4nc(c5c6[nH]c(cc1n2)c(C)c6C(=O)C5)[C@@H](CCC(=O)NCC(=O)CCC(=O)O)[C@@H]4C)c(C)c3C(C)OC` (some centres undefined), the Drug uptake entry in series [1] was “Active”. In addition, the Ratio in series [2] stood at 0.975. The selectivity ratio in series [3] was 4.54. The results for the Activity in series [4], in series [5] and in [9] were 660 to 670 nm, 661 to 669 nm and 0.1265 g, respectively. The concentration for half-maximal inhibition (IC50) in series [6] was found to be 590 nM. Also, the CC50 at 24 h in series [7] was 2680 nM. Moreover, the K in series [8] is 0.0195 s⁻¹. The compound further displayed a logP in series [10] of 1.91.
Consider `CCCCCOC(C)c1c(C)c2cc3nc(c4c5[nH]c(cc6nc(cc1[nH]2)C(C)=C6CC)c(C)c5C(=O)C4)[C@@H](CCC(=O)NCC(=O)CCC(=O)O)[C@@H]3C` (some centres undefined), for which, in series [1], the Drug uptake entry is listed as “Active”. Also, in series [2], the Ratio came out at 1.76. For the same compound, the selectivity ratio in series [3] came out at 10.4. Moreover, the Activity in series [4] was 660 to 670 nm; in series [5], 661 to 669 nm; in series [9], 0 g. The IC50 in series [6] was found to be 100 nM. The CC50 at 24 h in series [7] was determined as 1040 nM. Besides, the K in series [8] turned out to be 0.0353 s⁻¹. The logP in series [10] was 2.61.
As for `CCC1=C(C)c2cc3[nH]c(cc4nc(c5c6[nH]c(cc1n2)c(C)c6C(=O)C5)[C@@H](CCC(=O)NCC(=O)CCC(=O)O)[C@@H]4C)c(C)c3C(C)OCCOC` (some centres undefined), the Drug uptake entry in [1] is on record as “Active”. Further, in [2], the Ratio was 0.81. Further, the selectivity ratio in series [3] amounted to 7.43. The Activity was 660 to 670 nm in [4], 661 to 669 nm in [5] and 0.2431 g in [9]. The IC50 in series [6] amounted to 760 nM. For the same compound, in [7], the CC50 at 24 h stood at 5650 nM. In addition, the K in [8] worked out at 0.0162 s⁻¹. Further, the logP in series [10] came to 1.82.
Consider `CCCCCCOC(C)c1c(C)c2cc3nc(c4c5[nH]c(cc6nc(cc1[nH]2)C(C)=C6CC)c(C)c5C(=O)C4)[C@@H](CCC(=O)NCC(=O)CCC(=O)O)[C@@H]3C` (some centres undefined), for which, in series [1], the Drug uptake entry is “Active”. Also, the Ratio in [2] is 1.81. For the same compound, in series [3], the selectivity ratio was 12.6. The Activity is 660 to 670 nm in series [4], 661 to 669 nm in [5] and 0 g in series [9]. For the same compound, the IC50 in series [6] was determined as 80 nM. Further, the CC50 at 24 h in series [7] turned out to be 1010 nM. In series [8], the K came to 0.0363 s⁻¹. The compound further gave a logP in [10] of 2.67.
Turning to `CCCOCCOC(C)c1c(C)c2cc3nc(c4c5[nH]c(cc6nc(cc1[nH]2)C(C)=C6CC)c(C)c5C(=O)C4)[C@@H](CCC(=O)NCC(=O)CCC(=O)O)[C@@H]3C` (some centres undefined), in series [1], the Drug uptake entry is “Active”. In [2], the Ratio worked out at 1.65. For the same compound, the selectivity ratio in series [3] came out at 3.42. Further, the values for the Activity in [4], in series [5] and in series [9] were 660 to 670 nm, 661 to 669 nm and 0.1154 g, respectively. Further, the IC50 in series [6] was 1170 nM. Further, the CC50 at 24 h in series [7] is 4000 nM. For the same compound, the K in series [8] was 0.0329 s⁻¹. In [10], this compound came in with a logP of 2.22.
In the case of `CCCOC(C)c1c(C)c2cc3nc(c4c5[nH]c(cc6nc(cc1[nH]2)C(C)=C6CC)c(C)c5C(=O)C4)[C@@H](CCC(=O)NCC(=O)CCC(=O)O)[C@@H]3C` (some centres undefined), the Drug uptake result in [1] is “Active”. Moreover, the Ratio in [2] was 0.9. In series [3], the selectivity ratio came to 5.32. Further, the figures for the Activity in series [4], in series [5] and in series [9] were 660 to 670 nm, 661 to 669 nm and 0.0495 g, respectively. Moreover, in [6], the IC50 worked out at 500 nM. The CC50 at 24 h in series [7] was found to be 2660 nM. Besides, the K in series [8] was 0.018 s⁻¹. Also, in [10], the logP was 2.34.
Consider `CCOC(C)c1c(C)c2cc3nc(c4c5[nH]c(cc6nc(cc1[nH]2)C(C)=C6CC)c(C)c5C(=O)C4)[C@@H](CCC(=O)NCC(=O)CCC(=O)O)[C@@H]3C` (some centres undefined), for which, in series [1], the Drug uptake result is “Active”. Moreover, the Ratio in series [2] was found to be 0.805. In addition, the selectivity ratio in series [3] amounted to 4.74. The Activity is 660 to 670 nm in [4], 661 to 669 nm in [5] and 0.0527 g in [9]. Besides, the IC50 in [6] was 690 nM. Moreover, the CC50 at 24 h in series [7] came to 3270 nM. Also, the K in series [8] is 0.0161 s⁻¹. Further, the logP in [10] was found to be 2.16.
In the case of `C=Cc1c(C)c2cc3nc(c4c5[nH]c(cc6nc(cc1[nH]2)C(C)=C6CC)c(C)c5C(=O)C4)[C@@H](CCC(=O)O)[C@@H]3C` [PYROPHEOPHORBIDE A], the Activity in series [11] was 59.2 mg; in series [12] it was 13.3 mg; in [13], 13.1 mg; in series [4], “Active”; in [5] it was 661 to 669 nm; in [14], 100.3 mg. For the same compound, the Activity in [15] was 13.2 mg; in series [16] it was 12.7 mg; in series [17] it was 57.2 mg; in series [18] it was “Non-Toxic”; in series [19], “Non-Toxic”. Also, in [2], the Ratio came out at 0.405. Besides, the K in series [8] came to 0.0081 s⁻¹. The logP in series [10] came to 3.77.
